The source made the active and inactive calls. No cut-off for these calls is given here.
Experiments:
[1] = Toxicity in BALB/c mouse xenografted with human hT-29 cells assessed as effect on body mass at 20 to 40 mg/kg, ip dosed every day for 21 days; assay type: organism-based; conditions: in vivo, 504 h
Summary of the method: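 Female BALB/c nude mice, 5-6 weeks old, inoculated subcutaneously with 1×10^6 HT29 cells. At tumor volume 100 mm³, animals randomized to compound or saline, given intraperitoneally every day for 21 days. Body weight recorded every three days; animals euthanized at 20% weight loss. Tumor volume = ½(L×W²) from caliper measurements; tumors excised and weighed at the end.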

[2] = Toxicity in ICR mouse assessed as induction of abnormality in drinking behavior at 240 mg/kg, ip for 14 days; assay type: organism-based; conditions: in vivo, 336 h
Summary of the method: (§1)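 Female ICR mice (n = 10 per group) given a single intraperitoneal dose at 240.0, 300.0, 375.0, 468.8 or 585.9 mg/kg, or vehicle. Deaths recorded at 1 h, 4 h and daily through day 14. Body weight, drinking, eating and activity observed for abnormality; LD50 derived from mortality.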

[3] = Toxicity in ICR mouse assessed as induction of abnormality in eating behavior at 240 mg/kg, ip for 14 days; assay type: organism-based; conditions: in vivo, 336 h; summary of the method: as §1
[4] = Drug metabolism assessed as GSTpi (unknown origin) mediated compound fluorescence activation at 1 uM in presence of 100 uM alanine by HPLC analysis; assay type: ADME; conditions: human
Summary of the method: (§2)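 Selectivity test: compound (1 µM) with catalytic GSTπ and each analyte in water with 1% (v/v) DMSO at pH 4.0, 37 °C for 0.5 h. Analytes were cations at 1 mM; amino acids, vitamin C, Na2S and GSH at 100 µM. Readout was fluorescence emission spectra (excitation 440 nm, recorded 450–650 nm).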

[5] = system: HT-29; experiment: Antitumor activity against human HT-29 cells xenografted in nude BALB/c mouse assessed as reduction in tumor volume at 40 mg/kg, ip dosed every day for 21 days; assay type: functional, organism-based
[6] = Drug metabolism assessed as GSTpi (unknown origin) mediated compound fluorescence activation at 1 uM in presence of 1 mM Mg2+ by HPLC analysis; assay type: ADME; conditions: human; summary of the method: as §2
[7] = Drug uptake in lysosome of human CCD-841 cells at 1 uM incubated for 60 mins by Lyso-tracker based confocal fluorescence microscopy; assay type: ADME; conditions: 1 h
Summary of the method: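 HT29 and CCD841 cells were seeded at 2×10^5 in glass-bottom dishes. They were co-incubated in DMEM with compound (1 µM) and LysoTracker Red DND-99 (1 µM). Confocal imaging used a 40× water objective. Compound channel: 405 nm laser, 480–530 nm filter. LysoTracker channel: 561 nm laser, 580–630 nm filter.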

[8] = Cytotoxicity against human CCD-841 cells by MTT assay; assay type: cell-based
Summary of the method: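 MTT assay. Cells were grown in DMEM/RPMI 1640 with 10% FBS, penicillin and streptomycin at 37 °C under 5% CO2. After a PBS wash, cells got 0.5 mg/mL MTT for 3 h at 37 °C. Formazan was dissolved in DMSO and absorbance read at 570 nm. Inhibition was expressed as a percentage and IC50 calculated. Means ± SD come from three separate experiments.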

[9] = Toxicity in ICR mouse assessed as induction of abnormality in general activity behavior at 240 mg/kg, ip for 14 days; assay type: organism-based; conditions: in vivo, 336 h; summary of the method: as §1
[10] = Drug metabolism assessed as GSTpi (unknown origin) mediated compound fluorescence activation at 1 uM in presence of 100 uM serine by HPLC analysis; assay type: ADME; conditions: human; summary of the method: as §2
[11] = Toxicity in ip dosed ICR mouse for 14 days; assay type: organism-based; conditions: in vivo
Summary of the method: (§3)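 Female ICR mice, randomised, n = 10 per group. Single intraperitoneal dose of 240.0, 300.0, 375.0, 468.8 or 585.9 mg/kg, or vehicle. Deaths recorded at 1 h, 4 h, days 1–4 and days 5–14. Body weight, drinking, eating and activity observed over 14 days. Survival percentage taken on day 14; LD50 derived from the dose–mortality data.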

[12] = Drug metabolism assessed as GSTpi (unknown origin) mediated compound fluorescence activation at 1 uM in presence of 1 mM Cu2+ by HPLC analysis; assay type: ADME; conditions: human; summary of the method: as §2
[13] = system: HT-29; experiment: Induction of autophagy in human HT-29 cells assessed as increase in LC3-II protein level incubated for 72 hrs by Western blot analysis; assay type: functional, cell-based
Summary of the method: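 HT29 cells (1.5×10^5/mL) exposed to compound or vehicle for 72 h, then lysed. Lysates (0.05 mg/lane) run on 12% SDS-PAGE, transferred to nitrocellulose, blocked with 5% non-fat milk and probed for LC3, p62, beclin-1 and β-actin. Bands quantified relative to β-actin, with LC3-II/LC3-I ratio also calculated; means ± SD from three independent assays.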

[14] = Toxicity in ICR mouse assessed as induction of animal death at 240 to 300 mg/kg, ip measured after 2 days; assay type: organism-based; conditions: in vivo, 48 h; summary of the method: as §3
[15] = system: HT-29; experiment: Induction of apoptosis in human HT-29 cells assessed as increase in Bax protein level incubated for 72 hrs by Western blot analysis; assay type: functional, cell-based
Summary of the method: (§4)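 HT29 cells (1.5×10^5/mL) were treated for 72 h and lysed. Lysate (0.05 mg/lane) was run on 12% SDS-PAGE and transferred to nitrocellulose. After blocking in 5% non-fat milk, blots were probed for Bax, Bcl-2, cleaved caspase-3, cleaved PARP, LC3, p62 and beclin-1. Levels were normalised to β-actin, and means ± SD taken from three independent assays.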

[16] = Toxicity in ICR mouse assessed as induction of animal death at 240 to 468.8 mg/kg, ip measured after 5 to 14 days; assay type: organism-based; conditions: in vivo; summary of the method: as §3
[17] = Drug uptake in human CCD-841 cells at 1 uM measured within 10 mins by confocal fluorescence microscopy; assay type: ADME, cell-based
Summary of the method: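 Cells were seeded at 2×10^5 in glass-bottom dishes and allowed to attach. Medium was then replaced with DMEM containing 1 µM compound. Confocal images were taken every minute for 60 min with a 40× water objective, 405 nm laser and 480–530 nm filter. Intracellular fluorescence intensity was quantified.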

[18] = Toxicity in ICR mouse assessed as induction of animal death at 240 to 375 mg/kg, ip measured after 1 day; assay type: organism-based; conditions: in vivo, 24 h; summary of the method: as §3
[19] = Toxicity in ICR mouse assessed as induction of abnormality in body weight level at 240 mg/kg, ip for 14 days; assay type: organism-based; conditions: in vivo, 336 h; summary of the method: as §1
[20] = Drug metabolism assessed as GSTpi (unknown origin) mediated compound fluorescence activation at 1 uM in presence of 100 uM vitamin C by HPLC analysis; assay type: ADME; conditions: human; summary of the method: as §2
[21] = Toxicity in ICR mouse assessed as induction of animal survival rate at 240 mg/kg, ip measured after 14 days; assay type: organism-based; conditions: in vivo; summary of the method: as §3
[22] = Drug metabolism assessed as GSTpi (unknown origin) mediated compound fluorescence activation at 1 uM in presence of 50 uM […] by HPLC analysis; assay type: ADME; conditions: human
[23] = system: HT-29; experiment: Induction of autophagy in human HT-29 cells assessed as increase in Beclin-1 protein level incubated for 72 hrs by Western blot analysis; assay type: functional, cell-based; summary of the method: as §4
[24] = Drug metabolism assessed as GSTpi (unknown origin) mediated compound fluorescence activation at 1 uM in presence of 1 mM Zn2+ by HPLC analysis; assay type: ADME; conditions: human; summary of the method: as §2
[25] = Drug metabolism assessed as GSTpi (unknown origin) mediated compound fluorescence activation at 1 uM in presence of 1 mM Na+ by HPLC analysis; assay type: ADME; conditions: human; summary of the method: as §2

## COc1cc(-c2nc(NC(=O)OCC3=CCCCC3=O)cc3c2[nH]c2ccccc23)cc(OC)c1OC
[1]
  Activity: Non-Toxic
[2]
  Activity: Non-Toxic
[3]
  Activity: Non-Toxic
[4]
  Drug metabolism: Metabolite_Notdetected
[5]
  Activity: Active
[6]
  Drug metabolism: Metabolite_Notdetected
[7]
  Drug uptake: Not Active
[8]
  IC50: 23.4 µM
[9]
  Activity: Non-Toxic
[10]
  Drug metabolism: Metabolite_Notdetected
[11]
  LD50 at 336 h: 475 mg/kg
[12]
  Drug metabolism: Metabolite_Notdetected
[13]
  Activity: Dose-dependent effect
[14]
  Activity: Non-Toxic
[15]
  Activity: Dose-dependent effect
[16]
  Activity: Non-Toxic
[17]
  Drug uptake: Not Active
[18]
  Activity: Non-Toxic
[19]
  Activity: Non-Toxic
[20]
  Drug metabolism: Metabolite_Notdetected
[21]
  survival at 336 h: 100%
[22]
  Drug metabolism: Metabolite_Notdetected
[23]
  Activity: Dose-dependent effect
[24]
  Drug metabolism: Metabolite_Notdetected
[25]
  Drug metabolism: Metabolite_Notdetected
